{
  "source": "paper PMC6217529",
  "about": "(ACS Omega, 2018)",
  "key": {"[1]": {"test_system": "mice", "experiment": "Edema inducing activity in mice foot pads", "format": "in vivo", "conditions": "up to 100 μg"}, "[2]": {"test_system": "platelets (PRP)", "experiment": "Epinephrine-induced platelet aggregation in PRP", "format": "cell-based, human", "conditions": "agonist epinephrine", "summary_of_the_method": "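Platelet-rich plasma (PRP) and platelet-poor plasma (PPP) were prepared from fresh blood of healthy human donors, and PRP was adjusted with PPP to 3.1 × 10^8 platelets/mL at 37 °C. PRP was pre-incubated with test compound (10, 20 or 30 μg) in a 0.25 mL reaction volume. Aggregation was started with 5 μM epinephrine and traced on a dual-channel optical lumi-aggregometer. Inhibition % was plotted against dose, from three independent experiments.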"}, "[3]": {"test_system": "mice", "experiment": "Hemorrhagic activity in mice, intradermal", "format": "in vivo", "conditions": "up to 100 μg"}},
  "note": "“Also recorded” adds a separate entry of the source.",
  "data": [
    {"molecule": "Cn1c(-c2ccc(Br)s2)nc2cc(-c3nnc(-c4cc(-c5cc(F)cc(F)c5)nc5ccccc45)o3)ccc21", "note": "[8a, 2-(2-(5-Bromothiophen-2-yl)-1-methyl-1H-benzo[d]imidazol-5-yl)-5-(2-(3,5-difluorophenyl)quinolin-4-yl)-1,3,4-oxadiazole]", "values": [
      {"measurement": "edema in experimental mice (in words)", "setting": "[1]", "result": "anti-edema; also recorded: active in preventing hemorrhage and edema"},
      {"measurement": "ability to inhibit epinephrine-induced platelet aggregation (in words)", "setting": "[2]", "result": "able to inhibit the epinephrine-induced platelet aggregation"},
      {"measurement": "hemorrhage in experimental mice (in words)", "setting": "[3]", "result": "anti-hemorrhagic"}
    ]},
    {"molecule": "Cn1c(-c2ccc(Br)s2)nc2cc(-c3nnc(-c4cc(-c5ccc(Cl)cc5Cl)nc5ccccc45)o3)ccc21", "note": "[8d, 2-(2-(5-Bromothiophen-2-yl)-1-methyl-1H-benzo[d]imidazol-5-yl)-5-(2-(2,4-dichlorophenyl)quinolin-4-yl)-1,3,4-oxadiazole]", "values": [
      {"measurement": "edema in experimental mice (in words)", "setting": "[1]", "result": "anti-edema; also recorded: active in preventing hemorrhage and edema"},
      {"measurement": "ability to inhibit epinephrine-induced platelet aggregation (in words)", "setting": "[2]", "result": "but not the 8d sample"},
      {"measurement": "hemorrhage in experimental mice (in words)", "setting": "[3]", "result": "anti-hemorrhagic"}
    ]}
  ]
}
